Assay outcomes from PubChem.
PAFAH1B2 inh: blocks human PAF acetylhydrolase 1b catalytic subunit 2; recombinant PAFAH1B2, FP-rhodamine activity probe, fluorescence polarization; P68402; inhibition, % at 3.39 µM; 1.2% of 340,000 active;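 active = inhibition above the mean of all tested compounds plus 3 SD, cut at about 24% in these data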;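 note: 0% = enzyme with DMSO and 100% = wells lacking PAFAH1B2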
VIM-2 inhibitor: inhibitors of Pseudomonas aeruginosa VIM-2 metallo-beta-lactamase; purified VIM-2, nitrocefin hydrolysis, epi-absorbance fluorescence; inhibition, % at 5.6 µM; 0.89% of 290,000 active; AID 1527;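 active = inhibition above the mean of all tested compounds plus 3 SD, cutoff set per screening run, cut at about 7.5% in these data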;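 note: red hydrolysis product quenches plate fluorescence so inhibitors raise well fluorescence; 0% = enzyme with DMSO and 100% = DMSO without enzyme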
PAFAH2 FP inh: PAFAH2 (human) inhibition | Q99487 | recombinant PAFAH2, FP-rhodamine activity probe, fluorescence polarization | inhibition, % at 3.39 µM | 0.99% of 340,000 active | AID 492956;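 active = inhibition above the mean over all tested compounds plus 3 SD, cut at about 30% in these data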;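 note: inhibitors block probe labeling of enzyme so polarization drops; 0% = enzyme with DMSO and 100% = wells lacking PAFAH2 protein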
pPAFAH inh: inhibitors of human plasma PAF acetylhydrolase (pPAFAH); Q13093; recombinant pPAFAH, FP-rhodamine probe fluorescence polarization; inhibition, % at 3.39 µM; 1.5% of 330,000 active;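 active = inhibition above the mean inhibition across the screen plus 3 SD, cut at about 25% in these data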;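 note: inhibitors block binding of the rhodamine activity-based probe so polarization drops; 0% = enzyme with DMSO and 100% = wells lacking pPAFAH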
Target sequence (Q13093 whole entry, looked up): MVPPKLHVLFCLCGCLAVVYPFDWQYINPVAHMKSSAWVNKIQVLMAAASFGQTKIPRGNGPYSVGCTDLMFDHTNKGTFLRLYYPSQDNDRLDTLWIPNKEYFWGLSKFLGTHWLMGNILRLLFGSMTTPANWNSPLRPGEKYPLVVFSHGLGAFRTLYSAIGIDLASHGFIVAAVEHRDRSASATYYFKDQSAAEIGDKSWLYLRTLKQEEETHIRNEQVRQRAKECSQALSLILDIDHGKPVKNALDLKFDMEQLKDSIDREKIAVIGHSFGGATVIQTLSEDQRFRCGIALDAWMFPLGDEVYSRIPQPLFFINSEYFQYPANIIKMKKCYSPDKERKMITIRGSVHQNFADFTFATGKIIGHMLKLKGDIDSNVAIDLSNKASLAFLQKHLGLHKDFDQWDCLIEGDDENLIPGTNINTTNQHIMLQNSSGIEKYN
PAFAH1B3 inh: blocks human PAF acetylhydrolase 1B catalytic subunit 3. recombinant PAFAH1B3, FP-rhodamine probe, fluorescence polarization. Q15102. AID 492972. 0.28% of 340,000 active. inhibition, % at 3.39 µM;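 active = inhibition above the screen-wide average of all tested compounds plus 3 SD, cut at about 25% in these data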;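 note: 0% = enzyme with DMSO only and 100% = wells lacking PAFAH1B3 protein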
IMP-1 inh: inhibitors of Pseudomonas aeruginosa IMP-1 metallo-beta-lactamase; 0.45% of 290,000 active; AID 1556; inhibition, % at 5.6 µM; purified IMP-1, nitrocefin hydrolysis, epi-absorbance fluorescence;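 active = inhibition above the mean plus 3 SD of all compounds in the same screening run, cut at about 4.5% in these data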;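 note: 0% = IMP-1 with DMSO and 100% = DMSO wells lacking enzyme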
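System – purified recombinant IMP-1 beta-lactamase · Input – IMP-1 dispensed at 0.2 nM · Timing – 15 min preincubation plus 25 min reaction at 25 °C · Signal – Epi-absorbance fluorescence, 480 nm excitation, 530 nm emission · Measure – percent IMP-1 inhibition derived from blank-referenced optical density · Controls – Enzyme-plus-DMSO low control, enzyme-free DMSO high control · Replication – singlicate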
* hit, by the source's call; . = no result given. Most compounds without a hit are left out; they make up all but 3.6% or so of the library.

SMILES	PAFAH1B2 inh	VIM-2 inhibitor	PAFAH2 FP inh	pPAFAH inh	PAFAH1B3 inh	IMP-1 inh
COc1cc(C(C)=O)ccc1OCC(O)CN(CCO)Cc1ccccc1 (configuration not stated)	-3.1	-0.7	6.5	32.0*	-2.7	-3.0
O=C(Nc1cc([N+](=O)[O-])ccc1F)C1CCN(S(=O)(=O)c2cccs2)CC1	7.2	.	-1.1	-2.6	0.4	.
COC(C/C=C\C(=O)COCc1ccccc1)OC	.	.	.	25.2*	.	.
Cn1c(CCN2CCCC2)nc2cc(NS(=O)(=O)c3ccc(Cl)cc3)ccc21	28.1*	-3.6	4.8	10.4	2.3	-4.8
CC1(C)Cc2c(sc3nc(NCCN4CCOCC4)n4ncnc4c23)CO1	3.3	6.8	-13.9	2.9	7.3	16.2*
CCn1c(SCC(=O)c2ccc(O)c(O)c2)nnc1-c1ccccc1	1.9	-1.5	21.1	10.8	17.9	-2.7
CC(=O)Nc1cc(C(=O)N(C)Cc2ccccc2)ccc1S(=O)(=O)c1ccc(C)cc1	1.5	-1.5	-1.1	15.9	-1.2	-3.2
c1ccc(C2=Nn3c(nnc3-c3ccco3)SC2)cc1	1.7	8.3*	-1.8	2.2	6.2	0.0
COc1cccc(/C=N/NC(=O)c2cc(-c3ccccn3)nc3ccccc23)c1O	6.1	.	-6.3	7.0	23.8	.
O=C(O)C1CCN(S(=O)(=O)c2ccc(Cl)s2)CC1	27.1*	.	1.1	-2.0	8.0	.
OCCNCCNCc1ccc(-c2ccccc2)cc1	.	9.3*	.	7.4	.	-1.6
COc1ccc(/C=N/N=C2/NC(=O)C(CC(=O)O)S2)cc1OCc1ccccc1Cl (configuration not stated)	2.3	-3.7	-1.8	7.5	-2.2	-2.4
CCOC(=O)CSc1ccc(S(=O)(=O)N2CCC(C)CC2)cc1[N+](=O)[O-]	25.7*	-1.2	-0.4	4.5	9.7	-2.7
CC(C)N(C(=O)Cn1c(-c2ccccc2Cl)nc2ccccc21)c1ccccc1	13.8	-2.3	-0.1	25.8*	0.3	-1.0
CN(C)C(=O)c1ccc(NC(=O)c2ccccc2SCC(=O)N2CCCC2)cc1	-1.6	.	5.4	2.0	3.6	.
CCN(CC)CCOC(=O)c1ccc(NC(=O)CCCN2C(=O)/C(=C/c3cccs3)SC2=S)cc1	0.6	3.0	-4.2	.	-9.1	0.1
CCC(C)c1ccccc1N1CC(C(=O)Nc2ccc(S(=O)(=O)N3CCOCC3)cc2)CC1=O (configuration not stated)	7.1	.	1.3	-1.6	8.3	.
CC1CCCC(NC(=O)COC(=O)Cc2ccc(Br)cc2)C1C (configuration not stated)	.	-0.5	.	24.8*	.	-3.4
Cc1cccc(C(=O)NNC(=O)c2c(-c3ccccc3Cl)noc2C)c1O	5.2	-3.4	5.5	6.3	12.9	-3.1
CNC(=O)/C(C#N)=C/c1c(N2CCCCCC2)nc2ccccn2c1=O	4.2	8.1*	-0.3	-4.9	-0.8	-1.7
COc1ccc(NC(=O)c2c(F)cccc2Cl)cc1S(=O)(=O)N1CCOCC1	5.5	.	2.8	-3.1	8.7	.
CC(C)c1ccc(NS(=O)(=O)c2ccc(-n3cccn3)cc2)cc1	-5.7	-2.7	-10.0	25.4*	0.6	-3.7
Cc1ccc(S(=O)(=O)N(C)CC(=O)NNC(=O)CCNS(=O)(=O)c2cccc(C)c2)cc1	2.4	.	6.8	4.6	4.3	.
CCc1cc(C(=O)N2CCN(S(=O)(=O)c3ccc(Cl)cc3)CC2)sc1C	13.2	.	21.4	2.0	5.0	.
COc1ccc(N2CCN(C(=O)CCNC(=O)c3ccc(C(C)(C)C)cc3)CC2)cc1	64.3*	0.1	0.6	9.3	-1.6	-2.6
SMILES	PAFAH1B2 inh	VIM-2 inhibitor	PAFAH2 FP inh	pPAFAH inh	PAFAH1B3 inh	IMP-1 inh
Cc1ccccc1NC(=O)Cn1c(NCC(C)O)nc2ccccc21 (configuration not stated)	-3.8	-1.6	-1.7	-2.1	-2.4	-3.0
CCc1nnc(NC(=O)CCC(=O)N2CCN(C3c4ccccc4-c4ccccc43)CC2)s1	1.3	-1.9	1.5	-0.3	2.9	-2.1
O=C(Cc1ccccc1)c1ccc(N2CCOCC2)cc1	-2.7	.	6.2	.	9.9	.
COc1cc(/C=N/n2c(-c3ccc4c(c3)NC(=O)CO4)csc2=Nc2cccc(C)c2)ccc1O	9.3	-3.5	0.1	33.5*	12.5	0.6
OC(CCc1ccncc1)COc1ccccc1 (configuration not stated)	5.0	.	0.2	7.1	12.6	.
O=C(O/N=C(\c1ccccc1)c1ccncc1)c1ccccc1F	33.1*	-3.5	52.8*	9.3	4.1	-1.8
C=CC1CN2CCC1CC2C(O)c1ccnc2ccc(OC)cc12 (configuration not stated)	0.5	.	2.1	.	5.2	.
